Source: PubChem (Broad Institute)
In the library only some 2.9% were active in any assay of this set; here they are far more common.
PGC1a acetyl inh: inhibitors of PGC1a acetylation signal, primary screen, cell-based, U2OS, AlphaScreen, inhibitor mode. inhibition, % at 15.6 µM. hit rate 0.17% among 350,000. AlphaScreen anti-acetyl-lysine; with virally co-expressed GCN5 acetyltransferase. AID 651687, 2012;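 active = every replicate shows inhibition of at least 40%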
FGF22 binding: binders of human FGF22 protein, primary screen, FGF22 synaptogenesis inhibitor project, biophysical, thermal shift, single point. Fibroblast growth factor 22 (Homo sapiens), Q9HCT0. recombinant FGF22 thermal shift, SYPRO orange fluorescence; percent of sucrose octasulfate shift, DMSO zero. activity (Tm shift, normalised), % at 9.99 µM. hit rate 1.5% among 340,000. AID 651658, 2012;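 active = mean Tm shift, scaled 0 neutral to 100 positive control, at about 1.3% or above, every replicate too, limit read from the data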
Target sequence (Q9HCT0 whole entry, looked up): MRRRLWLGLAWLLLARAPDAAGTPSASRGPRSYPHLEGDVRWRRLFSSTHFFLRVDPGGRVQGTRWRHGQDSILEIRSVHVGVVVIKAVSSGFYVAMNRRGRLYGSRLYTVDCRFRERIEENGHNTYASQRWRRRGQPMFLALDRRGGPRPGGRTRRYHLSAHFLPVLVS
PglD inh: C. jejuni PglD acetyltransferase inhibitors, primary screen, biochemical, DTNB colorimetric, single point | UDP-N-acetylbacillosamine N-acetyltransferase PglD (Campylobacter jejuni) | purified PglD enzyme, DTNB colorimetric CoA detection | inhibition, % at 12.5 µM | hit rate 0.098% among 360,000 | AID 602405, 2012; in the data active = inhibition above about 16%, passing the limit was not always enough
Cneo AK release: Cryptococcus neoformans cell lysis inducers, primary screen, AK release luminescence, single concentration. C. neoformans lysis, adenylate kinase release luminescence, 4 h; normalised: neutral wells 0, clomiphene wells 100. lysis activity, % at 15 µM. hit rate 0.2% among 360,000;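 active = mean lysis activity across replicates of at least 80%, whatever share of replicates individually reach that level; inactive = mean lysis activity below 80%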
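Assay system: log-phase C. neoformans yeast / Quantity: yeast cell density of 5 × 10^6 cells/mL / Medium: fresh YPD growth medium / Compound: single dose / Timing: static 4 h at 37 °C with compound, 1 h detection / Measured by: adenylate kinase release luminescence / Read-out: lysis from increased AK signal / Benchmarks: Clomiphene as positive lysis control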
Vif imaging: HIV Vif self-association inhibitors, primary screen, imaging, HEK293T, single point; inhibition, % at 7.49 µM; hit rate 0.35% among 340,000; HEK293T cells, Vif self-association by quenched fluorescence, 24 h; in the data active = inhibition above about 50%, passing the limit was not always enough
Ecoli rRNA inh: reduced GFP signal of wild-type E. coli, primary screen, bacterial rRNA inhibitor project, GFP/RFP fluorescence, OD600, single point. hit rate 1.6% among 350,000. E. coli WT GFP vs humanized-ribosome RFP mutants, 24 h; hits give low values; DMSO median 0, no signal -100. GFP signal change (wild-type ribosome), % (no concentration beside the values). AID 720706, 2013;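 active = significant combined selectivity score with lowered wild-type GFP, culture density cut under 30%, mutant RFP and density less affected; inactive = any of these conditions unmet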
A number is an active result; - = inactive; . = no result shown.

SMILES	PGC1a acetyl inh	FGF22 binding	PglD inh	Cneo AK release	Vif imaging	Ecoli rRNA inh
COC(c1ccccc1)c1nnc(CCC(=O)NC2CCCCC2)o1 (configuration not stated)	-	-	.	.	-	-
Cc1nc(S/C(=C/c2ccc(-c3cc(Cl)ccc3C)o2)C(=O)O)n[nH]1	-	-	.	.	51.9	-
O=C1c2ccccc2C(c2nnnn2Cc2ccccc2)N1CCc1ccc(O)cc1 (configuration not stated)	.	-	.	.	.	-28
CS(=O)(=O)N(CC(=O)NCC1CCCO1)c1cccc(Cl)c1 (configuration not stated)	-	44	.	.	-	-
C[C@@H]1CN([C@H](C)CO)C(=O)c2cccc(NC(=O)c3ccncc3)c2O[C@H]1CN(C)C(=O)Nc1ccc(C(F)(F)F)cc1	-	-	-	82	.	-
Cc1cc(N2CCCC2)ccc1/C=C1/C(=O)N(C)C(=S)N1C	-	-	-	-	-	-
CN(C)CCNc1oc(-c2ccccc2F)nc1C#N	-	-	-	-	-	-
COc1cccc2c(SCC(=O)N/N=C/c3ccc(O)cc3O)cc(C)nc12	-	3.0	.	.	-	-
Cc1cc(C)nc(NS(=O)(=O)c2ccc(NC(=O)c3ccc4c(c3)OCCO4)cc2)n1	-	43	.	.	-	-
CCc1cccc(NC(=O)Cn2c3[n+](c4ccc(C(F)(F)F)cc42)CCCCC3)c1	.	-	.	.	-	-45
CC(C)NC(=O)N1C[C@@H]2[C@H](c3ccccc31)[C@@H](CO)N2C(=O)Nc1cccc(F)c1	-	-	-	-	.	-
O=C(Nc1ccccc1)Nc1ccc2c(c1)[C@H]1C[C@@H](CC(=O)N3CCOCC3)O[C@H](CO)[C@H]1O2	-	-	-	-	.	-
CC(=O)N[C@H]1C=C[C@H](CC(=O)NCc2ccc(Cl)cc2)O[C@H]1CO	-	-	-	-	.	-
O=C(Nc1nnc(-c2ccco2)o1)c1ccc(S(=O)(=O)N2CCCC2)cc1	.	43	.	.	-	.
CN1CCc2c(sc(N)c2C(=O)c2ccc(Cl)cc2)C1	-	-	-	164	.	-
CO[C@H]1CN(C)C(=O)c2cc(NC(C)=O)ccc2OC[C@@H](C)N(C(=O)C2CC2)C[C@@H]1C	-	-	-	-	.	-
CSCC(O)Cn1[nH]c(=O)c2cc(Cl)c(Cl)cc2c1=O (configuration not stated)	84	-	.	.	-	-
C[C@@H]1CN([C@H](C)CO)S(=O)(=O)c2ccc(C#Cc3ccccc3F)cc2O[C@H]1CN(C)C(=O)Cc1cccnc1	-	-	-	-	.	-
COc1ccc(N2CCN(C(=O)c3ccccc3)CC2)c([N+](=O)[O-])c1	-	-	-	-	-	-23
CCCNC(=O)N1C[C@@H]2[C@H](c3ccccc31)[C@H](CO)N2C(=O)NC(C)C	-	.	-	-	.	-
Cc1ccccc1OCc1csc(N)n1	.	43.0	.	.	-	-
COc1ccc(C(=O)NCCc2ccccn2)cc1S(=O)(=O)Nc1ccc(Br)cc1	.	-	-	-	-	-20
CCn1c2ccccc2c2cc(/C=N/n3cn[nH]c3=S)ccc21	42	.	.	-	-	.
Cc1ccc(S(=O)(=O)N(C)C[C@H]2Oc3ncc(C#CC4(O)CCCC4)cc3C(=O)N([C@@H](C)CO)C[C@H]2C)cc1	-	-	-	-	.	-
CNC(=O)c1cc(C(=O)c2c(Cl)cccc2Cl)c[nH]1	-	-	.	.	-	-
SMILES	PGC1a acetyl inh	FGF22 binding	PglD inh	Cneo AK release	Vif imaging	Ecoli rRNA inh
CN(Cc1nc2ccccc2n1C)S(=O)(=O)c1ccc(Cl)cc1	-	.	-	-	50	.
CO[C@H]1CN(C)C(=O)c2ccc(NC(C)=O)cc2OC[C@@H](C)N(Cc2cccc(F)c2)C[C@@H]1C	-	.	.	.	.	-
CC1CCCCN1c1cc(C#N)c(C#N)cc1[N+](=O)[O-] (configuration not stated)	-	.	-	-	-	.
CC(C)[C@H](NC(N)=O)C(=O)Nc1ccc(Oc2ccccc2)cc1	-	43	.	.	-	-
CCCC#Cc1ccc2c(c1)O[C@@H](CN(C)C(=O)c1cnccn1)[C@@H](C)CN([C@@H](C)CO)S2(=O)=O	-	-	-	-	.	-
COC(=O)N1C(=O)[C@](c2ccc(Cl)cc2)(C(C)C)N1C(=O)OC	.	-	-	-	50.7	-
